aSyn UTR inh = MLPCN primary screen, SNCA 5' untranslated region | alpha-synuclein 5'UTR reporter, inhibitor activity | inhibition, % (tested at 7.5 µM) | 300,000 tested, 0.82% active | AID 1813, 2009; in the data active = inhibition above about 60%; inconclusive = no clear call, values can overlap the other calls;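 also: H4 neuroglioblastoma cells stably carrying SNCA 5'UTR luciferase fusion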
Jurkat NFkB inh = inhibitors of induced NF-kB luciferase reporter, primary screen, TCR NF-kB activation inhibitor project, cell-based, luminescence, uHTS; Jurkat, PMA/ionomycin-induced NF-kB luciferase reporter; inhibition, % at 4 µM; 330,000 tested, 0.53% active; AID 435003, 2010; in the data active = inhibition above about 50%
Mdm2 MdmX PPI = inhibitors of human Mdm2-MdmX association, primary screen, cell-based, luminescence, split luciferase, SaOS-2, uHTS. Protein Mdm4 (Homo sapiens) + E3 ubiquitin-protein ligase Mdm2 (Homo sapiens), …. SaOS-2 split-luciferase Mdm2/MdmX complementation. inhibition, % at 8 µM. 330,000 tested, 3% active. AID 485346, 2010;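 active = inhibition of at least 50% at 8 µM in the primary screen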
Target sequence (O15151 whole entry, looked up): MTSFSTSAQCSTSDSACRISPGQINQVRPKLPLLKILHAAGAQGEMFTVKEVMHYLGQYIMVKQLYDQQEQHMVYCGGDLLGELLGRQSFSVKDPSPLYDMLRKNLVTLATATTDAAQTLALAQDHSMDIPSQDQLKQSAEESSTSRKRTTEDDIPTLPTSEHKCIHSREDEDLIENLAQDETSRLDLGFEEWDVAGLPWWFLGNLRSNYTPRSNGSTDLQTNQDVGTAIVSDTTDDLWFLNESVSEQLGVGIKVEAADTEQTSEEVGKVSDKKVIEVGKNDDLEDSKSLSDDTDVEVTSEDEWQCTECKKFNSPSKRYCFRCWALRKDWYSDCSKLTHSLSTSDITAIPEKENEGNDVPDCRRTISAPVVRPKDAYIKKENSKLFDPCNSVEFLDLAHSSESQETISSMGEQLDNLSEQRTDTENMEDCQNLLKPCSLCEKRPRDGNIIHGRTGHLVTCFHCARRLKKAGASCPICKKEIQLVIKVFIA
Target sequence (Q00987 whole entry, looked up): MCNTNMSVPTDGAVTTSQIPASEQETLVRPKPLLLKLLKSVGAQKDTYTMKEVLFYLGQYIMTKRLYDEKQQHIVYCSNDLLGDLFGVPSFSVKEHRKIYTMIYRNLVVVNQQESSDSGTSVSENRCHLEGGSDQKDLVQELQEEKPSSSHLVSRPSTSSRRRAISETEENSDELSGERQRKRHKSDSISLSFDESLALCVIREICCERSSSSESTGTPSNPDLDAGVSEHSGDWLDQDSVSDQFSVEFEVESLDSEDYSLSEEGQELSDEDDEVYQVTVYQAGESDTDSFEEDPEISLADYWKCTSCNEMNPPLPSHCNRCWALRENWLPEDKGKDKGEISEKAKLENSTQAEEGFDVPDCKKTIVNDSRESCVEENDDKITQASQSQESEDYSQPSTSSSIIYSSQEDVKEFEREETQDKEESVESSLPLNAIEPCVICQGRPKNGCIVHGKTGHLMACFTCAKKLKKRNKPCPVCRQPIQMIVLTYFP
VIM-2 inhibitor = VIM-2 metallo-beta-lactamase inhibitors, primary screen, biochemical, epi-absorbance readout, Pseudomonas aeruginosa enzyme; purified VIM-2, nitrocefin hydrolysis, epi-absorbance fluorescence; inhibition, % at 5.6 µM; 290,000 tested, 0.89% active; AID 1527, 2009;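 active = inhibition above the mean of all tested compounds plus 3 SD, cutoff set per screening run, cut at about 7.5% in these data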;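 also: red hydrolysis product quenches plate fluorescence so inhibitors raise well fluorescence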
IMP-1 inhibitor = IMP-1 metallo-beta-lactamase inhibitors, primary screen, biochemical, epi-absorbance readout, Pseudomonas aeruginosa enzyme. metallo-beta-lactamase IMP-1 (Pseudomonas aeruginosa). purified IMP-1, nitrocefin hydrolysis, epi-absorbance fluorescence. inhibition, % at 5.6 µM. 290,000 tested, 0.45% active. AID 1556, 2009;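 active = inhibition above the mean plus 3 SD of all compounds in the same screening run, cut at about 4.5% in these data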
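Test system: recombinant IMP-1 enzyme, purified / Medium: HEPES buffer pH 7.1 with ZnSO4 and Brij 35 / Doses: single dose, 5.6 µM / Times: 25 °C, 15 min preincubation, 25 min reaction / Detection: Epi-absorbance via hydrolysed-nitrocefin quenching of white-plate fluorescence, 480/530 nm, EDTA stop / Evaluation: percent inhibition from optical density relative to buffer-blank wells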
697 NFkB inh = inhibitors of PMA/ionomycin-induced NF-kB reporter, 697 cells, primary screen, B-cell NF-kB inhibitor project, cell-based, luminescence, uHTS. 697 B-cell NF-kB luciferase reporter, 16 h. inhibition, % at 4 µM. 330,000 tested, 0.33% active. AID 435022, 2010; in the data active = inhibition above about 35%
Mdm2-MdmX conf = Mdm2-MdmX complex disruptors, retested hits, confirmation, luminescence, single concentration | shares compounds with Mdm2 MdmX PPI | 10,000 tested, 55% active | inhibition, % at 8 µM | AID 489028, 2010 | Mdm2-MdmX binding, luminescent assay; in the data active = inhibition above about 40%
Full FLuc ctr = full-length luciferase signal inhibition, confirmation, counter-screen for Mdm2/MdmX interaction inhibitor project, cell-based, single concentration, SaOS-2 | shares compounds with Mdm2 MdmX PPI | 6,200 tested, 77% active | AID 504607, 2011 | inhibition, % at 8 µM | SaOS-2 full-length luciferase counterscreen, luminescence;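 active = mean inhibition at 8 µM reaching about 37%, which flags the compound as non-specific, limit read from the data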;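 also: p53-null SaOS-2 cells with luciferase driven by a doxycycline-inducible promoter; compound on cells about two nights before reading with doxycycline added after day one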
A number is an active result; i = inactive; ? = inconclusive; nt = not tested or not shown; ! = a repeat was not active. This is a sample that favours compounds with a hit; in the whole collection about 4.7% have one here.

SMILES	aSyn UTR inh	Jurkat NFkB inh	Mdm2 MdmX PPI	VIM-2 inhibitor	IMP-1 inhibitor	697 NFkB inh	Mdm2-MdmX conf	Full FLuc ctr
COc1ccc(Nc2oc(COc3ccc(C)cc3)nc2C#N)cc1	67.9	i	59.1	i	i	i	73.6	60.6
CCN1C(=O)c2cccc3c(S(=O)(=O)Nc4ncccc4C)ccc1c23	i	i	51	i	i	i	i	nt
COc1ccc(CCNC(=O)c2ccc3c(c2)N(Cc2ccccc2)CCS3)cc1OC	i	i	59.8	i	i	i	i	nt
CC(C)Cn1c(N)c(C(=O)CSc2cc(Cl)ccc2Cl)c(=O)n(C)c1=O	i	i	68.8	i	i	i	i	nt
O=C(NCCCO)c1cc2c([nH]c3ccccc32)c(-c2ccccc2)n1	i	i	i	i	i	i	nt	nt
Cc1ccc(S(=O)(=O)N2CCN(C(=O)n3ccnc3)CC2)cc1	nt	i	i	nt	nt	i	nt	nt
CCCNC(=O)NS(=O)(=O)c1ccc(Cl)cc1	i	i	i	i	i	i	nt	nt
COC(=O)c1cc(C)nc2c1C(=O)C(=O)C=C2N1CCOCC1	i	i	65.1	i	i	i	i	nt
CCOc1ccc(-c2noc(CCC(=O)NC)n2)cc1OCC	i	i	i	i	i	i	nt	nt
CCCOc1ccc(CNC(=O)c2ccc3nc(N4CCOCC4)sc3c2)cc1	i	i	51	i	i	i	i	nt
CC(C)CCNCC(O)CON=C1c2ccccc2-c2ccccc21 (configuration not stated)	86.2	i	94.7	i	i	i	40.8	69.2
O=C(Cn1cnc2sc(-c3ccccc3)cc2c1=O)NCc1ccccc1	i	i	77	i	i	i	56	56
O=C(O)CCN=CC1=C(O)CC(c2ccccc2)CC1=O (configuration not stated)	i	i	i	i	i	i	nt	nt
CCN(CC)CCn1c(SCC(=O)Nc2cccc(OC)c2)nc2c(sc3ccccc32)c1=O	i	i	51.5	i	i	i	i	nt
O=C(CN(CC1CCCO1)C(=O)CNS(=O)(=O)c1ccc(Cl)cc1)NC1CCCC1 (configuration not stated)	i	i	i	i	i	i	nt	nt
O=C(Cn1nnc(-c2ccccc2NC(=O)c2ccccc2F)n1)NCc1ccco1	i	i	50	i	i	i	i	nt
COc1cccc(/C=C2/SC(=S)N(CCC(=O)N3CCOCC3)C2=O)c1	i	i	53.5	i	i	i	i	nt
CC(C)(C)c1ccc(CN2C3=NCCCN3c3ccccc32)cc1	i	i	68.8	i	i	i	i	61.3
O=C(CSc1n[nH]c(-c2ccccc2Cl)n1)NCc1cccc(C(=O)O)c1	i	i	i	i	i	i	nt	nt
Cc1cc(NC(=O)CNCC(c2ccccc2)N(C)C)c([N+](=O)[O-])cc1C (configuration not stated)	i	i	i	i	i	i	nt	nt
O=C(Nc1cc(Cl)cc(Cl)c1)Nc1cnccn1	i	i	75.4	i	i	i	i	nt
O=C(c1ccc(CS(=O)c2ccccc2Cl)o1)N1CCOCC1 (configuration not stated)	i	i	i	i	i	i	nt	nt
COc1cccc(CNCCO)c1OCc1ccc(Cl)cc1	i	i	i	i	i	i	nt	nt
Cc1cccc(C(C#N)c2nc3ccccc3nc2C(F)(F)F)c1 (configuration not stated)	i	i	i	i	i	i	nt	nt
CC(C)[C@H](NC(=O)c1ccccc1F)C(=O)NC1CCCCCCC1	nt	i	i	nt	nt	i	nt	nt
SMILES	aSyn UTR inh	Jurkat NFkB inh	Mdm2 MdmX PPI	VIM-2 inhibitor	IMP-1 inhibitor	697 NFkB inh	Mdm2-MdmX conf	Full FLuc ctr
CCSc1nsc(NC(=O)Nc2ccccc2F)n1	i	i	i	i	i	i	nt	nt
CC1(C)Cc2c(c(-c3ccco3)nc3sc4c(NCCN5CCOCC5)ncnc4c23)CO1	i	i	51	i	i	i	i	nt
COC(=O)c1cc2sccc2n1CC(=O)N1CCCc2ccccc21	i	i	52	i	i	i	41	51
COc1cc(OC)c(C(=O)/C=C/c2ccc(OCc3ccccc3)c(OC)c2)c(OC)c1	i	i	60.4	i	i	i	i	nt
Cc1cc(NC(=O)/C=C/c2ccccc2Cl)n(-c2nc3ccccc3[nH]2)n1	i	i	i	i	i	i	nt	nt
CN(C)CCNCc1ccccc1OC1CCCC1	i	i	i	i	i	i	nt	nt
CCc1ccccc1NC(=O)CN1CCN(CC(=O)Nc2cc(C)ccc2OC)CC1	i	i	i	i	i	i	nt	nt
COC(=O)C1=C[C@@H](C(=O)OC)C2C3=C(C(=O)C24CCCCC4)[C@H](C)n2c(=O)n(C)c(=O)n2[C@@H]3C1 (some centres not stated)	i	i	i	nt	nt	i	nt	nt
O=[N+]([O-])c1ccc(N/N=C/c2cccc(O)c2O)c(S(=O)(=O)N2CCOCC2)c1	i	i	i	i	i	i	nt	nt
O=C(Nc1ccc(F)cc1)Nc1ccc(Oc2ncnc3cc(Cl)ccc23)nc1	i	i	i	i	i	i	nt	nt
CNc1nc(NCc2ccccc2)c2ccccc2n1	i	i	66	i	i	i	i	nt
Cc1cc(C)n(-c2nnc3n2N=C(c2c[nH]c4ccccc24)CS3)n1	i	i	56	i	i	i	46	50
CCCCN(C)CC(O)Cn1cc(/C=C/C(=O)c2cccs2)c2ccccc21 (configuration not stated)	i	nt	nt	i	i	nt	nt	nt
O=C(CCNC(=O)c1ccccc1Cl)Nc1ccc(S(=O)(=O)Nc2nccs2)cc1	nt	i	i	nt	nt	i	nt	nt
CC(=O)Nc1cccc(C(=O)NNC(=O)c2ccccc2-n2cccc2)c1	nt	i	i	nt	nt	i	nt	nt
O=C(c1c[nH]c(C(=O)N2CCN(c3ccccc3F)CC2)c1)c1cccc(Cl)c1Cl	i	nt	nt	i	i	nt	nt	nt
CCCc1ccc(OCC(=O)Nc2cc(S(=O)(=O)CC)ccc2O)cc1	i	i	i	i	i	i	nt	nt
Cc1ccc(C(=O)COc2cc(O)c3c(=O)cc(-c4ccccc4)oc3c2)cc1	i	i	62.2	i	i	i	i	nt
C=CCn1c(=NC(=O)c2sc3ccccc3c2Cl)sc2cc(S(N)(=O)=O)ccc21	i	i	68	i	i	i	i	nt

Screens: PubChem, several laboratories
